Assay results reported in ChEMBL document CHEMBL1123082, “Hashish: synthesis and central nervous system activity of some novel analogues of cannabidiol and oxepin derivatives of delta 9-tetrahydrocannabinol” (1985).
Calls of active or inactive are those of the source.

Assays:
Mus musculus [1] = assay: Spontaneous activity in mice at a dose 10 mg/kg; format: functional
Summary of the method: (§1)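 Male ICR mice (22–30 g), housed 24 h in the lab before testing. Vehicle or drug given iv (0.1 mL/10 g), then each mouse placed alone in a photocell activity chamber. Beam interruptions counted for 10 min and expressed as percent of vehicle-treated controls. ED50 with 95% confidence limits by Litchfield–Wilcoxon. At least six mice per dose.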

Mus musculus [2] = assay: Compound was evaluated for the percent antagonism by tail-flick test in mice in mice at dose 10 mg/kg; format: functional
Summary of the method: (§2)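 Male ICR mice (22–30 g). Vehicle or drug given iv 10 min before an iv injection of Δ9-THC (1 mg/kg) or vehicle into the opposite tail vein. Tail-flick measured 5 min after the second injection, with a 10 s cutoff. % antagonism = [1 − (%MPE drug-pretreated / %MPE vehicle-pretreated)] × 100. At least six mice per dose.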

Mus musculus [3] = assay: Compound was evaluated for the percent antagonism by tail-flick test in mice in mice at dose 25 mg/kg; format: functional; summary of the method: as §2
Mus musculus [4] = assay: The difference between the preinjection and postinjection (60 min) temperatures in mice was evaluated at a dose 30 mg/kg; format: functional
Summary of the method: (§3)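 Male ICR mice (22–30 g). Rectal temperature taken by thermistor probe inserted 25 mm just before iv vehicle or drug (0.1 mL/10 g). Mice spent 10 min in activity chambers, then temperature was taken immediately and every 10 min up to 60 min. Value is the change from pre-injection to 60 min post-injection, mean ± SEM, N = 6. Ambient temperature was 21–24 °C.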

Mus musculus [5] = assay: The difference between the preinjection and postinjection (60 min) temperatures in mice was evaluated at a dose 35 mg/kg; format: functional; summary of the method: as §3
Mus musculus [6] = assay: The difference between the preinjection and postinjection (60 min) temperatures in mice was evaluated at a dose 25 mg/kg; format: functional; summary of the method: as §3
Mus musculus [7] = assay: Compound was evaluated for the maximum possible effect by tail-flick test in mice at dose 25 mg/kg; format: functional
Summary of the method: (§4)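 Male ICR mice (22–30 g). Control tail-flick latency to a heat source measured in each mouse. Vehicle or drug then given iv into the tail vein and latency retested 5 min later, with a 10 s cutoff. %MPE = (test − control)/(cutoff − control) × 100. At least six mice per dose.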

Canis familiaris [8] = assay: Compound was evaluated for overt behavoiur in dogs by behavioral rating score in dog static-ataxia test at a dose 5 mg/kg; format: functional, Canis lupus familiaris
Summary of the method: (§5)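 Mongrel dogs of either sex (8–12 kg) scored for spontaneous activity, gait, tail tuck, etc. before dosing. Cannabinoid or vehicle then given iv (1 mL/5 kg). Behaviour rated every 5 min on the Walton static-ataxia scale as modified. Sessions of five dogs: vehicle, 0.2 mg/kg Δ9-THC positive control, or one of three other cannabinoid treatments. Score given with number of dogs.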

Canis familiaris [9] = assay: Compound was evaluated for overt behavoiur in dogs by behavioral rating score in dog static-ataxia test at a dose 2 mg/kg; format: functional, Canis lupus familiaris; summary of the method: as §5
Mus musculus [10] = assay: The difference between the preinjection and post injection temperatures in vehicle treated mice was evaluated at a dose 100 mg/kg; format: functional; summary of the method: as §3
Mus musculus [11] = assay: The difference between the preinjection and post injection temperatures in vehicle treated mice was evaluated at a dose 2 mg/kg; format: functional; summary of the method: as §3
Mus musculus [12] = assay: The difference between the preinjection and post injection temperatures in vehicle treated mice was evaluated at a dose 30 mg/kg; format: functional; summary of the method: as §3
Mus musculus [13] = assay: Spontaneous activity in vehicle treated mice at a dose 100 mg/kg.; format: functional; summary of the method: as §1
Mus musculus [14] = assay: Spontaneous activity in vehicle treated mice at a dose 30 mg/kg.; format: functional; summary of the method: as §1
Canis familiaris [15] = assay: Compound was evaluated for overt behavoiur in dogs by behavioral rating score in dog static-ataxia test at a dose 0.5 mg/kg; format: functional, Canis lupus familiaris; summary of the method: as §5
Mus musculus [16] = assay: The difference between the preinjection and post injection temperatures in vehicle treated mice was evaluated at a dose 10 mg/kg; format: functional; summary of the method: as §3
Mus musculus [17] = assay: The difference between the preinjection and post injection temperatures in vehicle treated mice was evaluated at a dose 1 mg/kg; format: functional; summary of the method: as §3
Mus musculus [18] = assay: The difference between the preinjection and post injection temperatures in vehicle treated mice was evaluated at a dose 3 mg/kg; format: functional; summary of the method: as §3
Mus musculus [19] = assay: Compound was evaluated spontaneous activity in vehicle treated mice at a dose 100 mg/kg.; format: functional; summary of the method: as §1
Mus musculus [20] = assay: Compound was evaluated spontaneous activity in vehicle treated mice at a dose 10 mg/kg.; format: functional; summary of the method: as §1
Mus musculus [21] = assay: Compound was evaluated spontaneous activity in vehicle treated mice at a dose 1 mg/kg.; format: functional; summary of the method: as §1
Mus musculus [22] = assay: Compound was evaluated spontaneous activity in vehicle treated mice at a dose 3 mg/kg.; format: functional; summary of the method: as §1
Mus musculus [23] = assay: Compound was evaluated spontaneous activity in vehicle treated mice at a dose 30 mg/kg.; format: functional; summary of the method: as §1
Mus musculus [24] = assay: Compound was evaluated for the percent antagonism by tail-flick test in mice in mice at dose 20 mg/kg; format: functional; summary of the method: as §2
Mus musculus [25] = assay: Compound was evaluated for the percent antagonism in tail-flick test in mice in mice at dose 10 mg/kg; format: functional; summary of the method: as §2
Mus musculus [26] = assay: The difference between the preinjection and postinjection (60 min) temperatures in mice was evaluated at a dose 60 mg/kg; format: functional
Summary of the method: (§6)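 Male ICR mice (22–30 g), housed 24 h before testing; rectal temperature by thermistor probe inserted 25 mm, taken just before dosing. Drug or vehicle given iv (0.1 mL/10 g); mice held 10 min in photocell chambers, then temperature read at 10-min intervals to 60 min. Value is pre- minus 60-min post-injection difference, mean ± SEM, N = 6.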

Mus musculus [27] = assay: The difference between the preinjection and postinjection (60 min) temperatures in mice was evaluated at a dose 10 mg/kg; format: functional; summary of the method: as §3
Mus musculus [28] = assay: Compound was evaluated for the maximum possible effect by tail-flick test in mice at dose 20 mg/kg; format: functional; summary of the method: as §4
Mus musculus [29] = assay: Compound was evaluated for the percent antagonism in tail-flick test in mice at a dose 20 mg/kg; format: functional; summary of the method: as §2
Mus musculus [30] = assay: Compound was evaluated for the maximum possible effect in tail-flick test in mice at dose 20 mg/kg; format: functional; summary of the method: as §4
Mus musculus [31] = assay: Compound was evaluated for the percent antagonism in tail-flick test in mice at dose 40 mg/kg; format: functional; summary of the method: as §2
Mus musculus [32] = assay: The difference between the preinjection and postinjection (60 min) temperatures in mice was evaluated at a dose 40 mg/kg; format: functional; summary of the method: as §3
Mus musculus [33] = assay: The difference between the preinjection and postinjection (60 min) temperatures in mice was evaluated at a dose 50 mg/kg; format: functional; summary of the method: as §3
Mus musculus [34] = assay: The difference between the preinjection and postinjection (60 min) temperatures in mice was evaluated at a dose 75 mg/kg; format: functional; summary of the method: as §6
Mus musculus [35] = assay: The difference between the preinjection and postinjection (60 min) temperatures in mice was evaluated at a dose 100 mg/kg; format: functional; summary of the method: as §3
Mus musculus [36] = assay: Compound was evaluated for the maximum possible effect in tail-flick test in mice at dose 40 mg/kg; format: functional; summary of the method: as §4
Mus musculus [37] = assay: Spontaneous activity in mice at a dose 10 mg/kg; Not active up to a lethal dose of 60 mg/kg; format: functional, organism-based; summary of the method: as §1
Mus musculus [38] = assay: Compound was evaluated for the percent antagonism by tail-flick test in mice at dose 10 mg/kg; format: functional; summary of the method: as §2
Mus musculus [39] = assay: The difference between the preinjection and postinjection (60 min) temperatures in mice was evaluated at a dose 5 mg/kg; format: functional; summary of the method: as §3
Mus musculus [40] = assay: The difference between the preinjection and postinjection (60 min) temperatures in mice was evaluated at a dose 7.5 mg/kg; format: functional
Mus musculus [41] = assay: The difference between the preinjection and postinjection (60 min) temperatures in mice was evaluated at a dose 2.5 mg/kg; format: functional
Mus musculus [42] = assay: Compound was evaluated for the maximum possible effect in tail-flick test in mice at dose 0.3 mg/kg; format: functional; summary of the method: as §4
Mus musculus [43] = assay: Compound was evaluated for the maximum possible effect in tail-flick test in mice at dose 1 mg/kg; format: functional; summary of the method: as §4
Mus musculus [44] = assay: Compound was evaluated for the maximum possible effect in tail-flick test in mice at dose 2.5 mg/kg; format: functional; summary of the method: as §4
Mus musculus [45] = assay: Compound was evaluated for the percent antagonism by tail-flick test in mice in mice at dose 1.0 mg/kg; format: functional; summary of the method: as §2
Mus musculus [46] = assay: Compound was evaluated for the percent antagonism by tail-flick test in mice in mice at dose 2.5 mg/kg; format: functional; summary of the method: as §2
Mus musculus [47] = assay: Compound was evaluated for the percent antagonism by tail-flick test in mice in mice at dose 5.0 mg/kg; format: functional; summary of the method: as §2
Mus musculus [48] = assay: The difference between the preinjection and postinjection (60 min) temperatures in mice was evaluated at a dose 1.0 mg/kg; format: functional; summary of the method: as §3
Mus musculus [49] = assay: The difference between the preinjection and postinjection (60 min) temperatures in mice was evaluated at a dose 5.0 mg/kg; format: functional; summary of the method: as §3
Mus musculus [50] = assay: Compound was evaluated for the maximum possible effect by tail-flick test in mice at dose 5.0 mg/kg; format: functional; summary of the method: as §4

## C=C(CNC(=O)CCCN)[C@@H]1CCC(C)=CC1c1c(O)cc(CCCCC)cc1O (stereo partly drawn)
Mus musculus [1]
  ED50: 30 mg/kg
Mus musculus [2]
  Antagonism: 14%
Mus musculus [3]
  Antagonism: 43%
Mus musculus [4]
  Hypothermic effect: 2
Mus musculus [5]
  Hypothermic effect: 2.1
Mus musculus [6]
  Hypothermic effect: 1.3
Mus musculus [7]
  MPE: 7%

## C=C1COc2cc(CCCCC)cc(O)c2C2C=C(C)CC[C@@H]12 (stereo partly drawn)
Canis familiaris [8]
  Overt behavoiur: 0
Canis familiaris [9]
  Overt behavoiur: 0
Mus musculus [10]
  Hypothermic effect: 0
Mus musculus [11]
  Hypothermic effect: 0.4
Mus musculus [12]
  Hypothermic effect: 0.1
Mus musculus [13]
  Spontaneous activity: 41
Mus musculus [14]
  Spontaneous activity: 0

## C=C1COc2cc(C(C)C(C)CCCCC)cc(O)c2C2C=C(C)CC[C@@H]12 (stereo partly drawn)
Canis familiaris [15]
  Overt behavoiur: 0
Mus musculus [10]
  Hypothermic effect: 7.8
Mus musculus [16]
  Hypothermic effect: 4.9
Mus musculus [17]
  Hypothermic effect: 0.4
Mus musculus [12]
  Hypothermic effect: 5.7
Mus musculus [18]
  Hypothermic effect: 0.6
Mus musculus [19]
  Spontaneous activity: 82
Mus musculus [20]
  Spontaneous activity: 71
Mus musculus [21]
  Spontaneous activity: 10
Mus musculus [22]
  Spontaneous activity: 50
Mus musculus [23]
  Spontaneous activity: 58

## C#CCN(C)CC(=C)[C@@H]1CCC(C)=CC1c1c(OC(C)=O)cc(CCCCC)cc1OC(C)=O (stereo partly drawn)
Mus musculus [1]
  ED50: 13 mg/kg
Mus musculus [24]
  Antagonism: 63%
Mus musculus [25]
  Antagonism: 25%
Mus musculus [4]
  Hypothermic effect: 1
Mus musculus [26]
  Hypothermic effect: 1.5
Mus musculus [27]
  Hypothermic effect: 0.3
Mus musculus [28]
  MPE: 0%

## C=C(CN1CCOCC1)[C@@H]1CCC(C)=CC1c1c(OC(C)=O)cc(CCCCC)cc1OC(C)=O (stereo partly drawn)
Mus musculus [1]
  ED50: 16 mg/kg
Mus musculus [29]
  Antagonism: 14%
Mus musculus [4]
  Hypothermic effect: 1.2
Mus musculus [26]
  Hypothermic effect: 1.3
Mus musculus [27]
  Hypothermic effect: 0.9
Mus musculus [30]
  MPE: 3%

## C=C(C)[C@@H]1CCC(C)=C[C@H]1c1c(O)cc(CCCCC)cc1O [CANNABIDIOL]
Mus musculus [31]
  Antagonism: 0%
Mus musculus [32]
  Hypothermic effect: 0.5
Mus musculus [33]
  Hypothermic effect: 0.4
Mus musculus [34]
  Hypothermic effect: 2.1
Mus musculus [35]
  Hypothermic effect: 2.5
Mus musculus [36]
  MPE: 5%

## C=C(CN(C(C)C)C(C)C)[C@@H]1CCC(C)=CC1c1c(OC(C)=O)cc(CCCCC)cc1OC(C)=O (stereo partly drawn)
Mus musculus [37]
  ED50: inactive
Mus musculus [38]
  Antagonism: 0%
Mus musculus [24]
  Antagonism: 58%
Mus musculus [4]
  Hypothermic effect: 0.9
Mus musculus [27]
  Hypothermic effect: 1
Mus musculus [28]
  MPE: 0%

## CCCCCc1cc(O)c2c(c1)OC(C)(C)[C@@H]1CCC(C)=C[C@@H]21 [DRONABINOL]
Mus musculus [39]
  Hypothermic effect: 3.6
Mus musculus [40]
  Hypothermic effect: 3.8
Mus musculus [41]
  Hypothermic effect: 2.6
Mus musculus [42]
  MPE: 27%
Mus musculus [43]
  MPE: 53%
Mus musculus [44]
  MPE: 61%

## C=C(CNCC)[C@@H]1CCC(C)=CC1c1c(O)cc(CCCCC)cc1O (stereo partly drawn)
Mus musculus [45]
  Antagonism: 33%
Mus musculus [46]
  Antagonism: 66%
Mus musculus [47]
  Antagonism: 67%
Mus musculus [48]
  Hypothermic effect: 1
Mus musculus [49]
  Hypothermic effect: 1
Mus musculus [41]
  Hypothermic effect: 1.4
Mus musculus [50]
  MPE: 7%
